Reference: ChEMBL document CHEMBL1146749, “The effect of C2-fluoro group on the biological activity of DC-81 and its dimers” (2004)

How the values were obtained:
[1] = test system: Nucleic Acid; test: DNA binding ability by thermal denaturation studies using calf thymus DNA after incubation at 37 degree C for 36 hour; assay type: nucleic-acid assay; conditions: Bos taurus
Procedure, shortened: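 Calf thymus DNA 100 µM with PBD 20 µM (1:5 [PBD]:[DNA]) in 10 mM sodium phosphate + 1 mM EDTA, pH 7.00, incubated at 37 °C for 0, 18 or 36 h. Thermal melting measured; ΔTm taken relative to CT-DNA alone, whose Tm is the mean of 10 separate determinations.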

[2] = test system: Nucleic Acid; test: DNA binding ability by thermal denaturation studies using calf thymus DNA after incubation at 37 degree C for 18 hour; assay type: nucleic-acid assay; conditions: Bos taurus
[3] = test system: Nucleic Acid; test: DNA binding ability by thermal denaturation studies using calf thymus DNA after incubation at 37 degree C for 0 hour; assay type: nucleic-acid assay; conditions: Bos taurus
[4] = test system: NCI-H460; test: In vitro anticancer activity was evaluated for the percentage growth of human lung NCI-H460 cell line; assay type: functional
Procedure, shortened: (§1)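 Each cell line received a single dose of 10^-4 M, and the read-out was percentage growth.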

[5] = test system: SF-268; test: In vitro cytotoxicity against human CNS SF-268 cancer cell line; assay type: functional
[6] = test system: SW-620; test: In vitro cytotoxicity against human colon SW-620 cancer cell line; assay type: functional
[7] = test system: MCF7; test: In vitro anticancer activity was evaluated for the percentage growth of human breast MCF-7 cell line; assay type: functional; procedure, shortened: as §1
[8] = test system: SF-268; test: In vitro anticancer activity was evaluated for the percentage growth of human (CNS) SF-268 cell line; assay type: functional; procedure, shortened: as §1
[9] = test system: UO-31; test: In vitro cytotoxicity against human renal UO-31 cancer cell line; assay type: functional
[10] = test system: SF-295; test: In vitro cytotoxicity against human CNS SF-295 cancer cell line; assay type: functional
[11] = test system: CCRF-CEM; test: In vitro cytotoxicity against human leukemia CCRF-CEM cancer cell line; assay type: functional
[12] = test system: SR; test: In vitro cytotoxicity against human leukemia SR cancer cell line; assay type: functional
[13] = test system: NCI-H522; test: In vitro cytotoxicity against human non-small cell lung NCI-H522 cancer cell line; assay type: functional
[14] = test system: Hs-578T; test: In vitro cytotoxicity against human breast Hs 578.T cancer cell line; assay type: functional

SMILES | ΔTm [1] [°C] | ΔTm [2] [°C] | ΔTm [3] [°C] | Growth [4] [%] | GI50 [5] [nM] | GI50 [6] [nM] | Growth [7] [%] | Growth [8] [%] | GI50 [9] [nM] | GI50 [10] [nM] | GI50 [11] [nM] | GI50 [12] [nM] | GI50 [13] [nM] | GI50 [14] [nM]
COc1cc2c(cc1O)N=C[C@@H]1C[C@@H](F)CN1C2=O | 2.25 | 1.5 | 0.6 | – | – | – | – | – | – | – | – | – | – | –
COc1cc2c(cc1O)N=C[C@@H]1CCCN1C2=O | – | 0.7 | 0.3 | – | – | – | – | – | – | – | – | – | – | –
COc1cc2c(cc1OCCCOc1cc3c(cc1OC)C(=O)N1CCC[C@H]1C=N3)N=C[C@@H]1CCCN1C2=O | – | – | 10.2 | – | – | – | – | – | – | – | – | – | – | –
COc1cc2c(cc1O)N=C[C@@H]1C[C@H](F)CN1C2=O | 2.2 | 1 | 0.3 | 0 | 350 | 1190 | 0 | 0 | 170 | 320 | 300 | 200 | 410 | 10
COc1cc2c(cc1OCCCCOc1cc3c(cc1OC)C(=O)N1C[C@@H](F)C[C@H]1C=N3)N=C[C@@H]1C[C@H](F)CN1C2=O | 13.8 | 12.3 | 4.6 | – | – | – | – | – | – | – | – | – | – | –
COc1cc2c(cc1OCCCOc1cc3c(cc1OC)C(=O)N1C[C@@H](F)C[C@H]1C=N3)N=C[C@@H]1C[C@H](F)CN1C2=O | 6.16 | 4.9 | 3.1 | 0 | 2200 | 4200 | 0 | 0 | 2400 | 1960 | – | 1540 | 1880 | –
COc1cc2c(cc1OCc1ccccc1)N=C[C@@H]1C[C@H](F)CN1C2=O | 2.5 | 2 | 1.1 | 1 | 10 | < 10 | 0 | 19 | < 10 | 30 | < 10 | < 10 | < 10 | < 10
COc1cc2c(cc1OCCCCCOc1cc3c(cc1OC)C(=O)N1C[C@@H](F)C[C@H]1C=N3)N=C[C@@H]1C[C@H](F)CN1C2=O | 17.4 | 16 | 14.2 | 0 | < 10 | 20 | 0 | 0 | < 10 | < 10 | < 10 | < 10 | < 10 | < 10
